The test system of one test is MDA-MB-435. Nature of the test: Antiproliferative activity against MDA-MB-435 cells at 50 uM by MTT assay. Format: functional, cell-based. The following applies: Homo sapiens. In general terms: Formazan colour is commonly taken as a measure of viable cells.
For test [1], the target named is T1, Epidermal growth factor receptor (Homo sapiens, UniProt P00533). Nature of the test: Inhibition of EGFR kinase activity at 10 uM. Details: scale not given: the % may be the effect or the level left.
Test [2] has as its target T1, Epidermal growth factor receptor. In words: Inhibition of EGFR kinase activity at 100 uM in presence of 2.5 uM ATP. On the set-up: scale not given: the % may be the effect or the level left. Summed up:
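EGFR purified from A431 cells, pre-incubated 30 min with 100 µM compound before kinase activity measurement. ATP held at 2.5 µM, four times below the Km for this enzyme preparation. Control was 2% DMSO. Mean ± standard deviation from 2–5 experiments in triplicate.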

Test [3] relates to A-431. Nature of the test: Antiproliferative activity against A431 cells at 50 uM by MTT assay after 48 hrs. Format: functional, cell-based. As to conditions: Homo sapiens. The essentials:
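A431 cells exposed to 50 µM compound for 2 days; viability read by MTT. Controls grown in 0.5% DMSO. Values are percentage of control, mean ± standard deviation from three experiments run in quadruplicate.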

The test system of another test is BT-474. Nature of the test: Antiproliferative activity against BT474 cells at 50 uM by MTT assay. The format is functional, cell-based. The following applies: Homo sapiens.
Another test concerns MDA-MB-468. In words: Antiproliferative activity against MDA-MB-468 cells at 50 uM by MTT assay. The format is functional, cell-based. The following applies: Homo sapiens.
Test [4] addresses T1, Epidermal growth factor receptor. Nature of the test: Inhibition of EGFR kinase activity. Summed up:
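EGFR purified from A431 cells, incubated with compound at varying concentrations for 30 min at room temperature. Kinase reaction then started with ATP/MgCl2 and run 30 min at 30 °C. Activity expressed as percent of inhibitor-free control; mean ± standard deviation from 1 to 3 experiments in triplicate.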

Test [5] deals with A-431. In words: Antiproliferative activity against A431 cells by MTT assay. Format: functional, cell-based. As to conditions: Homo sapiens. The essentials:
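A431 cells grown with increasing compound concentrations; proliferation measured by MTT 48 h after treatment. Two experiments performed in triplicate.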

Structures are written as SMILES. Active and inactive are the calls of the source. The rule behind the calls is not given here.

T1 sequence (P00533 whole entry): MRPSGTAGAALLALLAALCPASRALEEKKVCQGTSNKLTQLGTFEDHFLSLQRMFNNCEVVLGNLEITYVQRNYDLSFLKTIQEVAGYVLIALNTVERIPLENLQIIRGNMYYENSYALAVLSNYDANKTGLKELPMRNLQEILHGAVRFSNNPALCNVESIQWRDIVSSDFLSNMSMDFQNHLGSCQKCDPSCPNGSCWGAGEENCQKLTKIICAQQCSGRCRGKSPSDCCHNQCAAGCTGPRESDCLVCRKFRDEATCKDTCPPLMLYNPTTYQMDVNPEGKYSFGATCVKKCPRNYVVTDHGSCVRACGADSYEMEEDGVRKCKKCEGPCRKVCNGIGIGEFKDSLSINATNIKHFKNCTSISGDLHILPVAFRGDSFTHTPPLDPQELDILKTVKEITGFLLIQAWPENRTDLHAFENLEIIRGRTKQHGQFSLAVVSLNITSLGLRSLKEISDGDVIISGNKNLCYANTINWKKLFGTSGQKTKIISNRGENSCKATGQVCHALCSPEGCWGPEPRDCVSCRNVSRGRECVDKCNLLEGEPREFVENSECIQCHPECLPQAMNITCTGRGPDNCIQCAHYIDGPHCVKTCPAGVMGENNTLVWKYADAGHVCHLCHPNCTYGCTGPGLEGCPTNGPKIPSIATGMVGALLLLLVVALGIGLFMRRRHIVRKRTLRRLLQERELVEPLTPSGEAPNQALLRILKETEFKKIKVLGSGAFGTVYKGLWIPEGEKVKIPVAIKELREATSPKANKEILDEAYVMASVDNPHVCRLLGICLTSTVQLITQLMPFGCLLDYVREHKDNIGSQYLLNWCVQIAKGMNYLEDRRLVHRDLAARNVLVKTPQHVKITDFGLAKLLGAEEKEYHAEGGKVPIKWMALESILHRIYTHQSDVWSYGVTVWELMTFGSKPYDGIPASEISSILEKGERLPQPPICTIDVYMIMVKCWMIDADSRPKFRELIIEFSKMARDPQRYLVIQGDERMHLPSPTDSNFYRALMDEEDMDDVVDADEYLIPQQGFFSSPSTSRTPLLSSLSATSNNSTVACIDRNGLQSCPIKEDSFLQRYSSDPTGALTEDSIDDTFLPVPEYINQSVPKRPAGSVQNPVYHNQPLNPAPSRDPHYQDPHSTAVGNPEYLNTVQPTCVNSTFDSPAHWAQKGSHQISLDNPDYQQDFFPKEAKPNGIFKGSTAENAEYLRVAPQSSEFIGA

Turning to `Cc1cccc(-n2ncc3c(NCc4ccc5c(c4)OCO5)ncnc32)c1`, the outcome with MDA-MB-435, in the test with A-431 [3], in the test with BT-474 and in the test on MDA-MB-468 was Active. Moreover, the Activity in test [1] is 40%; in test [2], 48.4%. In test [4], the midpoint of inhibition, the IC50, lay at 15 µM.
Turning to `C=CCOc1ccc2c(c1)C(=NO)c1cc(OCC=C)ccc1-2`, the result in the test on MDA-MB-435, with A-431 [3], in the test on BT-474 and with MDA-MB-468 was Active. In addition, the outcome in test [1] was inactive. Moreover, the Activity in test [2] worked out at 55.3%.
For the molecule `O=C(CSc1nc(O)cc(-c2ccccc2)n1)N1c2ccccc2CCc2ccccc21`, the result in the test with MDA-MB-435, in the test with A-431 [3], in the test with BT-474 and with MDA-MB-468 was Active. Also, the outcome in test [1] was inactive. Moreover, in test [2], the Activity turned out to be 41.1%.
Turning to `Oc1[nH]c2ccc(I)cc2c1/N=N/c1cccc2cccnc12`, the outcome in the test on MDA-MB-435, in the test on A-431 [3], in the test with BT-474 and with MDA-MB-468 was Active. For the same molecule, the result in test [1] was inactive. In addition, the Activity in test [2] worked out at 50%. The molecule also displayed an IC50 in the test on A-431 [5] of 1 µM.
With `Nc1[nH]nc2nc(-c3ccco3)c3c(c12)CCCC3`, the outcome in the test with MDA-MB-435, in the test with A-431 [3], in the test on BT-474 and in the test with MDA-MB-468 was Active. The outcome in test [1] was inactive. Further, the Activity in test [2] was found to be 44.5%.
Turning to `Cc1ccc(-c2cc(NC(=O)c3cccs3)[nH]n2)cc1`, the outcome (with MDA-MB-435; in test [1]; with A-431 [3]; in the test with BT-474; in the test on MDA-MB-468) was inactive. Also, the Activity in test [2] worked out at 44.1%.
Turning to `O=NC1=C(NNc2ccccc2)C(=O)c2ccccc21`, the result in the test on MDA-MB-435, with BT-474 and with MDA-MB-468 was Active. Also, the result in test [1] was inactive. The Activity in test [2] turned out to be 50.3%. This molecule came in with a half-maximal inhibitory concentration (IC50) with A-431 [5] of 6 µM.

The IC50 is the concentration at which inhibition is half-maximal.

The values are drawn from ChEMBL document CHEMBL1146933, “In silico identification of novel EGFR inhibitors with antiproliferative activity against cancer cells” (Bioorg Med Chem Lett, 2006).
